Assays:
[1] = Caco-2 permeability assay; type: in vitro ADME, human; conditions: human; for efflux ratio: Caco-2; for Papp: Mean ± RSD, n = 2
[2] = tested on: gastric cancer cell lines MGC-803, HGC-27, SGC-7901, MKN-45, AGS and BGC-823; assay: Cell proliferation by sulforhodamine B; type: cell-based, human; conditions: 72 h
How it was run: (§1)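 SRB assay after 72 h exposure. OD read at compound addition (ODstart) is subtracted: relative growth = (ODtreated − ODstart)/(ODcontrol − ODstart); inhibitory rate (%) = (ODcontrol − ODtreated)/(ODcontrol − ODstart) × 100. GI50 obtained per cell line. Mean ± SD (n = 3), three independent experiments, biological duplicates.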

[3] = tested on: GES1; assay: Cell proliferation by SRB assay, gastric epithelial cell line; type: cell-based, human; conditions: 72 h
How it was run: as §1

[4] = tested on: MGC-803 cells; assay: Cell cycle, PI staining and flow cytometry; type: cell-based, human; conditions: MGC-803, 48 h
How it was run: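 MGC-803 cells exposed to test compound for 48 h, stained with PI and analysed by flow cytometry with quantification. Mean ± SD (n = 3) from three independent experiments with biological duplicates.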

[5] = tested on: MGC-803 cells; assay: Intracellular ROS, DCFH-DA staining, flow cytometry; type: cell-based, human; conditions: 24 h
How it was run: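 MGC-803 cells exposed to test compound with or without N-acetylcysteine for 24 h, stained with DCFH-DA and analysed by flow cytometry. Groups compared by two-way ANOVA.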

[6] = tested on: MGC-803 and MKN-45 cells; assay: Lipid peroxidation using C11-BODIPY581/591; type: cell-based, human; conditions: 6 h
How it was run: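 After 6 h exposure in 6-well plates, cells are collected and resuspended in PBS with 2 μmol/L C11-BODIPY581/591 for 30 min at 37 °C, then read by flow cytometry. For MGC-803: three independent experiments with biological duplicates, one-way ANOVA.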

[7] = tested on: GPX4; assay: qRT-PCR of GPX4 mRNA; type: cell-based, human; conditions: MGC-803 and MKN-45 cells, 24 h
[8] = tested on: SLC7A11; assay: qRT-PCR of SLC7A11 mRNA; type: cell-based, human; conditions: MGC-803 and MKN-45 cells, 24 h
[9] = tested on: MGC-803 and MKN-45 cells; assay: Intracellular ferrous iron; type: cell-based, human; conditions: 24 h
How it was run: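 Cells in 60-mm dishes exposed to test compound for 24 h, alone or with 3-MA. Cells are then collected and homogenised in iron assay buffer, and ferrous iron is measured with a commercial iron assay kit per the maker's protocol. Mean ± SD (n = 3), three independent experiments, biological duplicates.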

[10] = tested on: MGC-803 xenograft; assay: Gastric cancer cell line-derived xenograft; type: in vivo, nude mice; conditions: for pathologic examination of heart, liver, spleen, lung and kidney: compared with the saline group, end of treatment
How it was run: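 Male nude mice (6–8 weeks) get MGC-803 cells subcutaneously in the right flank. Body weight recorded every two days. After final dose, liver, kidney, lung, heart and spleen taken for histopathology.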

[11] = tested on: GPX4; assay: GPX4 expression in PDX tumor tissues by IHC; type: in vivo, NOD-SCID mice; conditions: sensitive PDX models PDX-01, PDX-02 and PDX-03, end of treatment
[12] = tested on: Caco-2 monolayer; assay: Caco-2 permeability assay; type: in vitro ADME, human; conditions: from A to B
[13] = Metabolic stability in human liver microsomes; type: in vitro ADME
[14] = Metabolic stability in rat liver microsomes; type: in vitro ADME
[15] = Metabolic stability in mouse liver microsomes; type: in vitro ADME
[16] = Metabolic stability in dog liver microsomes; type: in vitro ADME
[17] = Metabolic stability in monkey liver microsomes; type: in vitro ADME
[18] = Pharmacokinetic parameters in rats; type: in vivo; conditions: male, SD, rat, plasma, iv, 20 mg/kg
How it was run: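 Study run by a contract laboratory in male SD rats, n = 3. Parameters taken from mean plasma concentration–time curves.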

[19] = Caco-2, Papp (A‒B), direction A‒B
[20] = Caco-2, Papp (B‒A), direction B‒A

C[C@H]1O[C@@H](O[C@H]2[C@@H](O)C[C@H](O[C@H]3[C@@H](O)C[C@H](O[C@H]4CC[C@@]5(C)[C@H](CC[C@@H]6[C@@H]5C[C@@H](O)[C@]5(C)[C@@H](C7=CC(=O)OC7)CC[C@]65O)C4)O[C@@H]3C)O[C@@H]2C)C[C@H](O)[C@@H]1O [Digoxin]
efflux ratio [1]: 197
Papp [1, 19]: 0.13 ± 0.02 ×10⁻⁶ cm/s
Papp [1, 20]: 24.7 ± 0.1 ×10⁻⁶ cm/s

CC(C)Oc1ccc(C(=O)Cn2ccnc2)cc1-n1c(CN2CCN(C(=O)COc3ccc(Cl)cc3)CC2)nc2ccccc2c1=O [IKE, imidazole ketone erastin, reference compound]
effect on cell growth, compound alone ([2]; MGC-803 and MKN-45 cells, SRB): no effect

C=C1C(=O)[C@@]23C(C(=O)C[C@@H]1[C@H]2OC(=O)[C@@H](N)C(C)C)[C@]12CCCC(C)(C)C1C[C@H]3OC2=O (stereo partly drawn) [a2, (6R,6aR,9S,11bS,14R)-4,4-Dimethyl-8-methylene-7,11,12-trioxododecahydro-1H-6,11b-(epoxymethano)-6a,9-methanocyclohepta[a]naphthalen-14-yl valinate]
GI50 ([2]; Homo sapiens): 880 to 3330 nM
GI50 in GES1 relative to gastric cancer cells [3]: at least five-fold higher
cell population in the G2/M phase [4]: significantly increased
level of ROS [5]: markedly elevated
lipid ROS production [6]: dose-dependently elevated
mRNA level of GPX4 [7]: dose-dependently reduced
mRNA level of SLC7A11 [8]: increased
ferrous iron accumulation [9]: significantly increased
tumor growth ([10]; 5, 10, 20 mg/kg once a day for 21 days, tail vein injection): dose- and time-dependently inhibited tumor growth
anti-tumor efficacy compared with 5-FU (15 mg/kg) ([10]; a2 at 10 or 20 mg/kg, once a day for 21 days): more potent than that of the positive control drug 5-FU
pathologic examination of heart, liver, spleen, lung and kidney [10]: no observed adverse effects
effect on mouse body weight ([10]; once a day for 21 days, compared to 5-FU): fewer effect
expression of GPX4 in tumor tissues [11]: decreased expression of GPX4
efflux ratio [1]: 0.2
Papp [1, 19]: 16.1 ± 1.01 ×10⁻⁶ cm/s
Papp [1, 20]: 3.3 ± 0.3 ×10⁻⁶ cm/s
permeability class against the Caco-2 monolayer [12]: moderately permeable compound
half-life at 1 μmol/L [13]: 34.9 min
microsomal CLint at 1 μmol/L [13]: 99.4 µL/min/mg
half-life at 1 μmol/L [14]: 31.2 min
microsomal CLint at 1 μmol/L [14]: 111 µL/min/mg
half-life at 1 μmol/L [15]: 23.7 min
microsomal CLint at 1 μmol/L [15]: 146 µL/min/mg
half-life at 1 μmol/L [16]: 32.2 min
microsomal CLint at 1 μmol/L [16]: 108 µL/min/mg
half-life at 1 μmol/L [17]: 23.5 min
microsomal CLint at 1 μmol/L [17]: 148 µL/min/mg
AUC(0-inf) [18]: 14800 ± 1330 ng·h/mL
AUC(0-t) [18]: 14800 ± 1320 ng·h/mL
Cmax [18]: 18300 ± 1420 ng/mL
MRT last [18]: 92.4 ± 7.8 min
Vd [18]: 7.73 ± 1.46 L/kg
half-life [18]: 236 ± 28.8 min

O=c1[nH]cc(F)c(=O)[nH]1 [Compound 5-FU, 5-fluorouracil, reference compound]
pathologic examination of heart, liver, spleen, lung and kidney [10]: no observed adverse effects

CC(C)NCC(O)COc1cccc2ccccc12 (centres unmarked) [Propranolol]
efflux ratio [1]: 0.7
Papp [1, 19]: 28.3 ± 0.43 ×10⁻⁶ cm/s
Papp [1, 20]: 18.5 ± 0.3 ×10⁻⁶ cm/s
